# The source made the active and inactive calls. No cut-off for these calls is given here.
# Target: T1, Cytosolic phospholipase A2 (Homo sapiens, UniProt P47712)
# T1 sequence (P47712 whole entry): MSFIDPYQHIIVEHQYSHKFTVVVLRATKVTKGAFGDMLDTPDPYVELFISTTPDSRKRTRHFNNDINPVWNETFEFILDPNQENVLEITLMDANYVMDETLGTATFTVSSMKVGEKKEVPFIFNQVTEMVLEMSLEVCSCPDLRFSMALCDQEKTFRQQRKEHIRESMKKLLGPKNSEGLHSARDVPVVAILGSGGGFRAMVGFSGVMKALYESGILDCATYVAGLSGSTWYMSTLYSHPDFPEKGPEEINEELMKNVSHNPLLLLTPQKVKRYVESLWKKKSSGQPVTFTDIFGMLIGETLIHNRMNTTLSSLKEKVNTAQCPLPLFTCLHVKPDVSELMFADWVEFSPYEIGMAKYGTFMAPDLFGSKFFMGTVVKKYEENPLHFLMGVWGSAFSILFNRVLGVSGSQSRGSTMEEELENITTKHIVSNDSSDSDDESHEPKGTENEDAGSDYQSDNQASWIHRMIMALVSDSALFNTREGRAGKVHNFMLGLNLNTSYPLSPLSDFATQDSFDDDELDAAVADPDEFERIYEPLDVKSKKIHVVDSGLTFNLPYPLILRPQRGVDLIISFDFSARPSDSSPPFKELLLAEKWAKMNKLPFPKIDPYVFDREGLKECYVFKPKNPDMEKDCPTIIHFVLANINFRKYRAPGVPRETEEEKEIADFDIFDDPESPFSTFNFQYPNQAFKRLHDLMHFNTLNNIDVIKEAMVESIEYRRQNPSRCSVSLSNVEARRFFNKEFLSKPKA
# Assay: Inhibition of human platelet cPLA2-alpha assessed as arachidonic acid release by vesicle assay
# Method in brief: (§1)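 cPLA2α isolated from human platelets. Highest test concentration 10 µM, kept low to limit inhibitor mole fraction in the interface. Incubated 60 min. Released arachidonic acid is cleaned up by solid-phase extraction, then quantified by reversed-phase HPLC with UV detection at 200 nm.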
row,IC50 [nM],Compound
1,840,CCCCCCCCc1ccc(OCC(=O)Cn2ccc3cc(C(=O)N(C)C)ccc32)cc1
2,370,CCCCCCCCc1ccc(OCC(=O)Cn2ccc3cc(C(=O)NC)ccc32)cc1
3,1100,CCCCCCCCc1ccc(OCC(=O)Cn2ccc3cc(-c4nnn[nH]4)ccc32)cc1
4,3500,CCCCCCCCc1ccc(OCC(=O)Cn2ccc3cc(-c4noc(=O)[nH]4)ccc32)cc1
5,500,CCCCCCCCc1ccc(OCC(=O)Cn2ccc3cc(S(=O)(=O)N(C)C)ccc32)cc1
6,390,CCCCCCCCc1ccc(OCC(=O)Cn2ccc3cc(S(N)(=O)=O)ccc32)cc1
7,310,CCCCCCCCc1ccc(OCC(=O)Cn2ccc3cc(S(=O)(=O)NC)ccc32)cc1
8,500,CCCCCCCCc1ccc(OCC(=O)Cn2ccc3cc(C(=O)N4CCOCC4)ccc32)cc1

row,Compound,IC50 [nM]
1,CCCCC/C=C\C/C=C\C/C=C\C/C=C\CCCC(=O)C(F)(F)F [ARACHIDONYL TRIFLUOROMETHYLKETONE],2300
2,CCCCCCCCc1ccc(OCC(=O)Cn2cc(C(=O)OC)c3cc(C(=O)O)ccc32)cc1,5

# Target: T2, Cytosolic phospholipase A2 (Homo sapiens) (UniProt P47712)
# T2 sequence (whole entry): T1 sequence (P47712 whole entry)
# Assay: Inhibition of human platelet cPLA2-alpha assessed as arachidonic acid release at 10 uM by vesicle assay
# Method in brief: as §1
Activity,inhibition [%],Compound
inactive,–,CCCCCCCCc1ccc(OCC(=O)Cn2ccc3cc(-c4nc(CC)no4)ccc32)cc1
inactive,–,CCCCCCCCc1ccc(OCC(=O)Cn2ccc3cc(-c4nc(Cc5ccccc5)no4)ccc32)cc1
–,29,CCCCCCCCc1ccc(OCC(=O)Cn2ccc3cc(/C=C4\SC(=O)NC4=O)ccc32)cc1

# — ChEMBL document CHEMBL1147848, “1-(5-Carboxy- and 5-carbamoylindol-1-yl)propan-2-ones as inhibitors of human cytosolic phospholipase A2alpha: bioisosteric replacement of the carboxylic acid and carboxamide moiety” (Bioorg Med Chem, 2007)
